This is an account of results in ChEMBL document CHEMBL1268870 (J Med Chem, 2010).

Molecules are shown by their SMILES. The source made the active and inactive calls. The rule behind the calls is not given here.

Experiment [1] has as its target T1, GABA-A receptor; alpha-1/beta-2/gamma-2 (Homo sapiens) (UniProt P14867+P47870+P18507). Kind of experiment: Allosteric modulation of human GABAA alpha-1-beta-2-gamma-2 receptor expressed in Xenopus laevis assessed as enhancement of [3H]flunitrazepam binding up to 10 uM.
The target in experiment [2] is T2, 5-hydroxytryptamine receptor 3A (Homo sapiens) (UniProt P46098).
T2 sequence (whole entry): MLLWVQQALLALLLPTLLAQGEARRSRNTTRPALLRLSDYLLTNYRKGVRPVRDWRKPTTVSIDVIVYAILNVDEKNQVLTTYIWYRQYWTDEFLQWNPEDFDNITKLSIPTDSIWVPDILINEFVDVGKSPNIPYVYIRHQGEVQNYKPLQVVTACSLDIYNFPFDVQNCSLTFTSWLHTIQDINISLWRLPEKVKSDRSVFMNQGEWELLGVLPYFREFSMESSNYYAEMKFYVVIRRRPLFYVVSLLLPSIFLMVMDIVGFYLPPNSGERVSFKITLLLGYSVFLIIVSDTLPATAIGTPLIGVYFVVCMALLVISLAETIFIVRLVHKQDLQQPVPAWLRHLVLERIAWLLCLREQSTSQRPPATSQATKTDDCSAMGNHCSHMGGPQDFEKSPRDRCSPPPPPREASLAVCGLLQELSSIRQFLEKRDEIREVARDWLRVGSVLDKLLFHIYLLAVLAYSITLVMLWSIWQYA
Kind of experiment: Displacement of [3H]GR65630 from 5HT3A receptor expressed in Xenopus oocyte. (In a radioligand displacement assay an active substance lowers the binding of a labelled ligand.)

The nature of experiment [3]: Inhibition of Torpedo nAChR expressed in Xenopus oocyte assessed as inhibition of ACh-induced channel current.
A further experiment has as its system Xenopus laevis. Description: Anesthetic potency in Xenopus laevis. The experiment is classed as functional, organism-based.
Experiment [4] has as its target T1, GABA-A receptor; alpha-1/beta-2/gamma-2 (Homo sapiens). Description: Agonist activity at human GABA-A alpha-1-beta-2-gamma-2 receptor expressed in Xenopus laevis assessed as increase in channel current at 10 uM by electrophysiology relative to control. In kind it is functional.
For experiment [5], the target named is T2, 5-hydroxytryptamine receptor 3A (Homo sapiens). Kind of experiment: Inhibition of 5HT3A receptor expressed in Xenopus oocyte at 9 uM. In short, it runs like this: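 Oocytes injected with ~50 ng human 5-HT3A cRNA. Two-electrode voltage clamp at −50 mV, room temperature, ND96. Compound was pre-applied for 30 s, then co-applied with 100 μM 5-HT for 30 s. Peak current was expressed as a percentage of the mean of the flanking 100 μM 5-HT control currents. Fixed compound concentration of 9 μM.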

In experiment [6] the target is T1, GABA-A receptor; alpha-1/beta-2/gamma-2 (Homo sapiens). Kind of experiment: Agonist activity at human GABAA alpha-1-beta-2-gamma-2 mutant receptor expressed in Xenopus laevis assessed as increase in channel current at 10 uM by electrophysiology relative to control. The experiment is classed as functional. In outline: (§1)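 Oocytes expressing human α1β2(M286W)γ2L GABA-A receptor. Two-electrode voltage clamp at −50 mV, room temperature, ND96 pH 7.5. […] Applications lasted 15–20 s with ~3 min washes.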

Experiment [7] shares this target. Description: Agonist activity at human GABA-A alpha-1-beta-2-gamma-2 receptor expressed in Xenopus laevis assessed as increase in channel current at 5 uM by electrophysiology relative to control. The experiment is classed as functional.
For experiment [8] the target is unchanged. Description: Agonist activity at human GABAA alpha-1-beta-2-gamma-2 mutant receptor expressed in Xenopus laevis assessed as increase in channel current at 5 uM by electrophysiology relative to control. The experiment is classed as functional. In outline:
as §1

For another experiment, the system named is Torpedo. Kind of experiment: Binding affinity to Torpedo nAChR assessed as photoincorporation in to membrane. In kind it is cell membranes. The following applies: tested as the 3H-labelled form. In outline:
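Torpedo californica nAChR-rich membranes at 2 mg/mL in Torpedo saline pH 7.0 with 1 mM oxidized glutathione. Incubated 40 min at room temperature with 0.3 μM tritiated probe, ± carbamylcholine, proadifen, tetracaine or PCP, then irradiated at 365 nm for 30 min on ice. Subunits separated by SDS-PAGE. Incorporation measured by fluorography and by scintillation counting of excised bands (two parallel labelings).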

Experiment [9] has as its target T1, GABA-A receptor; alpha-1/beta-2/gamma-2 (Homo sapiens). Description: Allosteric modulation of human GABAA alpha-1-beta-2-gamma-2 receptor expressed in Xenopus laevis assessed as enhancement of [3H]mucimol binding up to 10 uM.
Experiment [10] addresses T2, 5-hydroxytryptamine receptor 3A (Homo sapiens). Kind of experiment: Inhibition of 5HT3A receptor expressed in Xenopus oocyte at 20 uM.
The next experiment is filed under the species Homo sapiens. Kind of experiment: Agonist activity at human GABA-A alpha-1-beta-2-gamma-2 receptor expressed in Xenopus laevis assessed as increase in channel current at saturated concentration by electrophysiology relative to control. The experiment is classed as functional.

In the case of `CCOC(=O)c1cncn1[C@H](C)c1ccccc1`, the result in experiment [1] was Active. Moreover, the result in [2] was inactive.
Regarding `CCOC(=O)c1cncn1[C@H](C)c1ccc(C2(C(F)(F)F)N=N2)cc1`, in experiment [3], the IC50 was 11.3 µM. In the experiment on Xenopus laevis, the EC50 worked out at 17.1 µM. Besides, the Imax in experiment [4] came out at 0.73%. This compound also displayed an inhibition in [5] of 34%.
As for `CCOC(=O)c1cncn1[C@@H](C)c1ccc(C2(C(F)(F)F)N=N2)cc1`, the fold change (FC) in [6] worked out at 2.2; in experiment [4] it was 3; in [7], 2.2; in experiment [8], 1.8. Besides, the IC50 in experiment [3] was 4.7 µM. A half-maximal response in the experiment on Xenopus laevis (EC50) required 4.9 µM. The Imax in [4] was 0.9%. In experiment [5], the inhibition was found to be 29%.
`CCOC(=O)c1cncn1C(C)c1ccc(C2(C(F)(F)F)N=N2)cc1` (stereo unspecified): the IC50 in [3] turned out to be 4.1 µM. Moreover, the result in [1], in [9] and in experiment [2] was inactive. Besides, in the experiment on Torpedo, the outcome was Active. Also, the inhibition in experiment [10] was 1.7%. Further, the Activity in the experiment listed under Homo sapiens worked out at 1.3%.

For orientation: IC50 means the midpoint of a concentration-inhibition curve. The EC50 is the concentration giving half of the maximal effect. The inhibition is how much of the control response was suppressed. Low values mean a response near the control, high ones a response far below the control.
